Shown are actives, neighbours in structure and some others; about 2.3% of the full set was active somewhere.
TRPC4 inh = inhibitors of mouse TRPC4 channel, primary screen, Fluo4 calcium, HEK293 TRPC4beta/mu-opioid cells; AID 2247, 2010; Short transient receptor potential channel 4 (Mus musculus), Q9QUQ5; 300,000 tested, 0.39% active; DAMGO-evoked Fluo4 calcium flux; active compounds read low; B-score at 10 µM;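 active means B-score over 3 SD under the library average, no early fluorescence shift, positive overall ratio signal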
Target sequence (Q9QUQ5 whole entry, looked up): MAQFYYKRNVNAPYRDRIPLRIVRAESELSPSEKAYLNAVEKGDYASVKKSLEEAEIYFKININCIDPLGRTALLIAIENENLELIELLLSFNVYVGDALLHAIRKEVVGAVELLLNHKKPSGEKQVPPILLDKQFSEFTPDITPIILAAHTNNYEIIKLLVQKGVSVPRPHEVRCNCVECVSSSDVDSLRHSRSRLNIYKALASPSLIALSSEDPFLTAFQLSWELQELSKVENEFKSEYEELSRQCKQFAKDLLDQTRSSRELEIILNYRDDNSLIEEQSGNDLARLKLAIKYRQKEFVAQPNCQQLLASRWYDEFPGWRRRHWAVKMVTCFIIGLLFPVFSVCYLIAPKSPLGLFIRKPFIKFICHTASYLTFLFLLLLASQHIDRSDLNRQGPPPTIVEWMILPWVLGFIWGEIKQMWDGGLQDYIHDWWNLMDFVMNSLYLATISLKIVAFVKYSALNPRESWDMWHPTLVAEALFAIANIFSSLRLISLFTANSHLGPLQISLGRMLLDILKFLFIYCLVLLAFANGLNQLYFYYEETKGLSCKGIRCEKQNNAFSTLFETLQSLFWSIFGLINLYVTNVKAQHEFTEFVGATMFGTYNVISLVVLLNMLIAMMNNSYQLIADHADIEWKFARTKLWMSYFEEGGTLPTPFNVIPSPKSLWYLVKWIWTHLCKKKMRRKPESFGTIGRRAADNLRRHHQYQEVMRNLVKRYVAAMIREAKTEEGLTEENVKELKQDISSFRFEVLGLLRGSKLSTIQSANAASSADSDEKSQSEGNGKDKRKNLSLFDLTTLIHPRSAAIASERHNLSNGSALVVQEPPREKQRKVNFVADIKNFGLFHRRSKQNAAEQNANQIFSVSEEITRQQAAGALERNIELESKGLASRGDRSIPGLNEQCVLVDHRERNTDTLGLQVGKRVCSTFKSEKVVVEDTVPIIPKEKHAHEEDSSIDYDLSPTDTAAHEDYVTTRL
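Assay system – HEK293 line stably carrying TRPC4beta and mu-opioid receptor · Doses – single dose · Detection – Fluo4 calcium-dye fluorescence, kinetic read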
TRPC6 activator = mouse TRPC6 channel activators, primary screen, cell-based, HEK293, membrane potential dye. HEK293-TRPC6 membrane potential dye fluorescence; active compounds read high. 310,000 tested, 0.13% active. B-score at 10 µM. Short transient receptor potential channel 6 (Mus musculus), Q61143. AID 2550, 2010;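 active means B-score of the integrated fluorescence ratio above library mean plus 3 SD, and starting fluorescence ratio within library mean plus 5 SD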;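 further: higher score means more depolarization so channel activation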
TRPC4 PAM = positive allosteric modulators of TRPC4, primary screen, cell-based, mouse TRPC4beta, HEK293 mu-opioid, Fluo-4 calcium. 310,000 tested, 0.42% active. AID 2227, 2009. Short transient receptor potential channel 4 (Mus musculus), Q9QUQ5. B-score at 10 µM. DAMGO EC20, Fluo-4 Ca2+ flux; active compounds read high;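 active means B-score of calcium response area above 5 SD of library B-scores, with initial fluorescence ratio within 5 SD of library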
TRPC4 act = activators of mouse TRPC4 channel, primary screen, Fluo4 calcium, HEK293 TRPC4beta/mu-opioid cells. Short transient receptor potential channel 4 (Mus musculus), Q9QUQ5. Fluo4 calcium fluorescence; active compounds read high. B-score at 10 µM. 310,000 tested, 0.49% active;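 active means B-score above 5 SD of library B-scores, and initial fluorescence ratio not above library mean plus 5 SD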;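 further: positive B-score marks a calcium rise read as TRPC4 activation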
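Assay system – TRPC4beta and mu-opioid receptor HEK293 stable cells · Measured by – Fluo4 fluorescence, kinetic · Schedule – dye loading 45 min room temperature, 110 s kinetic read · Read-out – B-scored integrated calcium fluorescence ratio · Controls – buffer and maximal DAMGO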
TRPC6 inh = mouse TRPC6 channel inhibitors, primary screen, cell-based, HEK293, membrane potential dye; ACh-evoked depolarization; active compounds read low; B-score at 10 µM; 310,000 tested, 1.1% active; AID 2553, 2010;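 active means B-score under library mean minus 3 SD, initial fluorescence not abnormally high, positive integrated signal ratio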;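 further: B-score derived from integrated fluorescence ratio over the kinetic read; more negative B-score means stronger inhibition of depolarization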
Large screens that a line does not name were inactive.

CCOC(=O)c1cn(Cc2ccccc2)c(C(=O)OC(C)(C)C)c1O	TRPC4 act 107
O=C(NCCc1cnc[nH]1)c1ccc(-c2ccccc2)cc1	TRPC4 act 106
CCN1CCCC1CNCc1ccc(Cl)cc1Cl (stereo not given)	TRPC4 PAM 29
CC(C)C1CC(CCNCc2ccc(N(C)C)cc2)(c2ccccc2)CCO1 (stereo not given)	TRPC4 act 100
O=C(Nc1ccccn1)C1CCCN(c2ncnc3c2nc2n3CCCCC2)C1 (stereo not given)	none
Cn1c(=O)c2sccc2n2c(CCCC(=O)Nc3ccccc3)nnc12	none
CCc1ccc(CNc2ccc3c(c2)ncn3CC)cc1	TRPC6 inh -5.05
N=c1c2c(n(Cc3cccc(Cl)c3)c3c1CCC3)CCCC2	none
Cn1c(=O)[nH]c(=O)c2c1nc(N1CCN(Cc3ccccc3)CC1)n2CCCc1ccccc1	none
CS(=O)(=O)Nc1nc2n(n1)C(c1ccccc1)CC(c1ccccc1)N2 (stereo not given)	TRPC4 inh -6
CN(N)c1nc(C(F)(F)F)nc2ccccc12	none
O=C(CCCN=C1NS(=O)(=O)c2ccccc21)OCC(=O)c1ccc(F)cc1	TRPC4 act 48
CCc1ccc(NC(=O)N(CCCN2CCOCC2)Cc2cccs2)cc1	TRPC4 act 51
CCOCCCNCc1cc(Br)ccc1OCc1ccccc1	TRPC4 inh -6
COc1ccccc1N1CC(C(=O)Nc2ccccc2N2CCCC2)CC1=O (stereo not given)	none
CCc1ccc(OCC(=O)NC2CCCCC2)c(Br)c1	TRPC4 PAM 55
CCN1CCN(c2ncnc3scc(-c4ccc(C)c(C)c4)c23)CC1	none
NC(=O)C(c1cccc(Cl)c1)c1ncc(C(F)(F)F)cc1Cl (stereo not given)	TRPC4 PAM 15
NC(=O)C1CCCN(CCc2ccccc2)C1 (stereo not given)	TRPC4 act 103
CCc1cc2c3c(c(=O)oc2cc1OCC(=O)OC)CCCC3	none
O=C(CSc1nc2scc(-c3ccccc3)c2c(=O)[nH]1)N1CCOCC1	none
Cc1cccn2c(=O)c3cc(C(=O)NCCc4ccccc4)c(=N)n(Cc4ccco4)c3nc12	none
O=C(C=C1NCCN1)c1ccccc1	none
COc1ccc(OC)c(CCNC(=O)CC2(CC3=NS(=O)(=O)c4ccccc4N3)CCCC2)c1	none
COc1ccc(CCn2c(N)c(C#N)c3nc4ccccc4nc32)cc1OC	TRPC4 inh -6
COc1ccc(Cl)cc1NC(=O)CNCC(c1ccccc1)N(C)C (stereo not given)	TRPC4 inh -7, TRPC4 act 49
Cc1ccc(C)c(NC(=O)COC(=O)COc2cccc3c2OC(C)(C)C3)c1	none
CCOC(=O)C1CCN(C(=O)c2ccccc2Oc2ccccc2)CC1	none
Cc1ccc(C)c(CSc2nnc([C@@H](N)C(C)C)o2)c1	none
Cc1ccc(C2c3c(C)nn(-c4ccc([N+](=O)[O-])cc4)c3N=C3C(=O)Nc4ccccc4N32)cc1 (stereo not given)	TRPC6 inh -5.28
O=C(COc1ccc(F)cc1Br)N1CCN(c2ncccn2)CC1	none
O=C(COC(=O)c1cc2ccccc2cc1O)NC(=O)NCc1ccco1	none
CCCCCCCCCC(=O)N[C@H](CN1CCOCC1)[C@H](O)c1ccccc1	none
Cc1cc(C)c(C)c(S(=O)(=O)N2CCN(C(=O)C3CCC3)CC2)c1C	none
CCn1c(N2CCN(S(=O)(=O)c3ccccc3C(F)(F)F)CC2)nc2ccccc21	TRPC4 act 119
CCN1CCN(c2cc(N3CCN(C(=O)c4ccco4)CC3)c3c4c(onc24)-c2ccccc2C3=O)CC1	TRPC6 inh -5.88
Cc1cc2oc(C(=O)N(Cc3ccco3)C3CCS(=O)(=O)C3)cc(=O)c2cc1Cl (stereo not given)	TRPC4 PAM 82
Clc1ccc(OCCn2ccnc2)c2ccccc12	TRPC4 act 53
CCc1ccc(-c2nc(CN3CCC(C(=O)NCc4ccccc4OC)CC3)c(C)o2)cc1	none
CC1CC(C)CN(c2nc3c(c(=O)n(C)c(=O)n3C)n2CCSc2ncccn2)C1 (stereo not given)	none
COc1ccc(C(=O)N2CCC(C(=O)N3CCN(Cc4ccccc4)CC3)CC2)cc1	none
COc1ccc(S(=O)(=O)NCC(=O)Nc2cccc(C)c2C)cc1OC	none
CCOC(=O)c1sc(=S)n(-c2ccccc2)c1SC	none
Cc1ccc(CN(C(=O)c2cc(=O)c3cc(Cl)c(C)cc3o2)C2CCS(=O)(=O)C2)cc1 (stereo not given)	TRPC4 PAM 19
COc1ccc(OCCN(C)Cc2c(O)ccc3ccccc23)cc1	TRPC4 PAM 18
CCOC(=O)c1c(S(=O)(=O)N2CCCC(C(=O)Nc3cccc(C)n3)C2)c(C)n(C)c1C (stereo not given)	none
O=C1CCCC/C1=C/NCc1ccc(F)cc1	none
COc1cc(OC)c(C2N(c3ccc(Cl)cc3)C(=O)C3CCCN32)cc1OC (stereo not given)	TRPC4 PAM 12
Cc1ccc(CNc2ccc3c(c2)ncn3C(C)C)cc1	TRPC4 act 45
O=C(Cc1ccc([N+](=O)[O-])cc1)Nc1ccc2c(c1)OCO2	none
CN1CCN(NC(=O)c2cn(-c3ccccc3)nc2-c2ccc(OC(F)F)cc2)CC1	none (no result: TRPC4 inh)
Clc1ccc(SCCCCn2cncn2)cc1	none
COC(CN(C)C(=O)C1CCCN(S(=O)(=O)c2ccc3c(c2)oc(=O)n3C)C1)OC (stereo not given)	none
CCOC(=O)C1(CCOC)CCN(Cc2ccncc2)CC1	none
CCCOc1ccc(N2C(=O)CC(N3CCN(c4nc5ccccc5s4)CC3)C2=O)cc1 (stereo not given)	none
CC(=O)Nc1cccc(N2C(=O)CC(Cc3ccccc3)C2=O)c1 (stereo not given)	none
Cc1cc(-c2ccc(C)c(S(=O)(=O)NCCCN3CCCCCC3)c2)on1	TRPC4 PAM 10
CN(C)C(CNC(=O)NC1CCCCC1)c1cccnc1 (stereo not given)	TRPC4 act 105
CN(C(=O)COC(=O)c1sc2ccccc2c1Cl)C1CCCCC1	TRPC4 PAM 29
O=C(CN1CCN(CCN2C(=O)c3cccc4cccc(c34)C2=O)CC1)c1ccc(F)cc1	none
Cc1cc(C)cc(NC(=O)CN2CCN(c3ccccc3)CC2)c1	none
N#CC(C#N)=c1ccc2c(c1)N1C3=C(CCCC3)CC3CCCCC31N=2 (stereo not given)	TRPC6 inh -8.5

Screens: PubChem BioAssay, Johns Hopkins Ion Channel Center
